Consider one molecule from ChEMBL document CHEMBL3804828, “2,4,6-Triaminopyrimidine as a Novel Hinge Binder in a Series of PI3Kδ Selective Inhibitors” (J Med Chem, 2016).

Series [1] is described as follows: Volume of distribution at steady state in Lewis rat at 1 mg/kg, iv administered via infusion over 30 mins measured after 24 hrs by LC/MS/MS analysis. Particulars: in vivo, read-out: Vdss. The format is ADME, organism-based. The method in brief: (§1)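 Female Lewis rats, n=3 per route; 30-min iv infusion at 1 mg/kg and oral dose at 5 mg/kg, both in 30% PEG 400/70% water; plasma concentration-time profiles sampled to 24 h; values as mean ± SD.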

Series [2] is described as follows: Plasma clearance in Lewis rat at 1 mg/kg, iv administered via infusion over 30 mins measured after 24 hrs by LC/MS/MS analysis. The format is ADME, organism-based. The essentials:
as §1

The nature of series [3]: Oral bioavailability in beagle dog at 5 mg/kg administered through gavage measured after 24 hrs by LC/MS/MS analysis. It is filed as ADME, organism-based, Canis lupus familiaris. Particulars: in vivo. The method in brief:
(§2)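 Dogs, n=3 per route; iv dose 1 mg/kg in 5% ethanol/55% PEG 400/40% citrate buffer pH 2; oral dose 5 mg/kg in 15% Captisol (w/v) in water; plasma pharmacokinetics.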

For series [4], the system named is Rattus norvegicus. Nature of the series: Antiarthritis activity in collagen-induced Lewis rat arthritis model assessed as reduction in pannus formation administered bid through oral gavage for 7 days measured every day started on day 9 and continuing through day 16 of compound dosing. The format is functional. The method in brief:
(§3)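 Female Lewis rats with established collagen-induced arthritis dosed orally by gavage twice daily for 7 days (study days 10–16) with vehicle, 0.34, 1.07, 4.6 or 10 mg/kg, or dexamethasone 0.03 mg/kg; right and left ankle diameters by caliper daily, days 9–16; ankle and knee sections graded 0–5 per histopathology parameter; p < 0.05 versus arthritis + vehicle.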

For series [5], the species on record is Homo sapiens. The experiment in a line: Selectivity ratio of IC50 for human full length PI3Kgamma to IC50 for human full length PI3Kdelta catalytic subunit/p85alpha. The essentials: (§4)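 Ratio calculated from the isoform-specific PI3K IC50 values, with enzyme assays run in quadruplicate.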
The subject of series [6] is Rattus norvegicus. Nature of the series: Antiarthritis activity in collagen-induced Lewis rat arthritis model assessed as reduction in ankle inflammation administered bid through oral gavage for 7 days measured every day started on day 9 and continuing through day 16 of compound dosing. It is filed as functional. The method in brief:
as §3

The species named for series [7] is Homo sapiens. The experiment in a line: Selectivity ratio of IC50 for human recombinant PI3Kbeta to IC50 for human full length PI3Kdelta catalytic subunit/p85alpha. The method in brief:
as §4

The species named for series [8] is Homo sapiens. The experiment in a line: Selectivity ratio of IC50 for human full length PI3Kalpha catalytic subunit/p85alpha to IC50 for human full length PI3Kdelta catalytic subunit/p85alpha. The essentials:
as §4

Series [9] in a line: Plasma clearance in beagle dog at 1 mg/kg, iv administered via infusion over 30 mins measured after 24 hrs by LC/MS/MS analysis. The format is ADME, organism-based, Canis lupus familiaris. The method in brief:
as §2

The nature of series [10]: Oral bioavailability in Lewis rat at 5 mg/kg administered through gavage measured after 24 hrs by LC/MS/MS analysis. The format is ADME, organism-based. Particulars: in vivo. The method in brief:
as §1

Series [11] is filed under the species Rattus norvegicus. Nature of the series: (§5) Inhibition of PI3Kdelta in rat B-cells assessed as reduction in anti IgD-mediated cell activation after 18 to 24 hrs by flow cytometric analysis. The essentials: (§6)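 Rat whole blood, ex vivo; B-cell activation stimulated by anti-IgD (BCR); EC50 and EC90 derived from inhibition of activation.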
Series [12] can be described thus: as §5. The essentials:
as §6

The subject of series [13] is Rattus norvegicus. The experiment in a line: Antiarthritis activity in collagen-induced Lewis rat arthritis model assessed as reduction in ankle inflammation at 1.07 mg/kg administered bid through oral gavage for 7 days measured every day started on day 9 and continuing through day 16 of compound dosing relative to vehicle-treated control. It is filed as functional. The method in brief:
as §3

Series [14] is described as follows: Cmax in Lewis rat at 1 mg/kg, iv administered via infusion over 30 mins or at 5 mg/kg, po administered via gavage by LC/MS/MS analysis. The format is ADME, organism-based. The settings on record: in vivo. The essentials: as §1
Series [15] has as its system Rattus norvegicus. Nature of the series: Antiarthritis activity in collagen-induced Lewis rat arthritis model assessed as reduction of bone resorption administered bid through oral gavage for 7 days measured every day started on day 9 and continuing through day 16 of compound dosing. The format is functional. The essentials: as §3
Series [16] is described as follows: Half life in beagle dog at 5 mg/kg, po administered through gavage measured after 24 hrs by LC/MS/MS analysis. Particulars: in vivo. The format is ADME, organism-based, Canis lupus familiaris.
Series [17] deals with Rattus norvegicus. Nature of the series: Antiarthritis activity in collagen-induced Lewis rat arthritis model assessed as reduction in pannus formation at 1.07 mg/kg administered bid through oral gavage for 7 days measured every day started on day 9 and continuing through day 16 of compound dosing relative to vehicle-treated control. It is filed as functional. Set-up: scale not given: the % may be the effect or the level left. The method in brief: as §3

The test system of series [18] is Rattus norvegicus. Nature of the series: In vivo inhibition of PI3Kdelta in rat B-cells assessed as reduction in […] cell activation. The format is functional, organism-based. The essentials: as §6
Series [19] can be described thus: Volume of distribution at steady state in beagle dog at 1 mg/kg, iv administered via infusion over 30 mins measured after 24 hrs by LC/MS/MS analysis. It is filed as ADME, organism-based, Canis lupus familiaris. The settings on record: in vivo, read-out: Vdss. The method in brief:
as §2

For `C[C@H](Nc1nc(N)nc(N)c1C#N)c1nc2cccc(F)c2c(=O)n1-c1cc(F)cc(F)c1`, the values for the Vd in series [1] and in series [19] were 2.6 L/kg and 1.3 L/kg, respectively. The clearance in series [2] was 12.3 mL/min/kg; in [9], 9.67 mL/min/kg. The bioavailability came to 100% in series [3] and 106% in series [10]. In addition, the ED50 in the series on Rattus norvegicus [4], in the series on Rattus norvegicus [6] and in the series with Rattus norvegicus [15] was 1.5 mg/kg in each case. For the same molecule, the Ratio IC50 in the series filed under Homo sapiens [5] is 180; in the series listed under Homo sapiens [7] it was 650; in the series filed under Homo sapiens [8], 1900. Further, the EC90 in the series filed under Rattus norvegicus [11] and with Rattus norvegicus [18] was 100 nM each time. Besides, the EC50 in series [12] amounted to 11 nM; with Rattus norvegicus [18] (Rattus norvegicus), 20.5 nM. Besides, in the series on Rattus norvegicus [13], the inhibition in vivo at 1.07 mg/kg was 45%. Further, in [14], the highest level (Cmax) was 2830 nM. The same molecule had a half-life in series [16] of 2.17 h. The Activity in the series with Rattus norvegicus [17] came to 60%.
